Source: ChEMBL document CHEMBL3112446, “Discovery and optimization of a new class of pyruvate kinase inhibitors as potential therapeutics for the treatment of methicillin-resistant Staphylococcus aureus infections” (Bioorg Med Chem, 2014)
≈ marks a conversion by molar mass, not a printed value. Calls of active or inactive are those of the source. No cut-off for these calls is given here.

Assays:
[1] = system: Staphylococcus aureus; experiment: Bacteriostatic activity against Staphylococcus aureus harboring LAC Dpyk::ErmR mutant in TSB-G+P medium at 1.6 uM after 8 to 24 hrs; format: functional, organism-based
Outline: (§1)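 S. aureus LAC pyk::ErmR (pyk replaced by an ErmR cassette) and WT overnight cultures were washed twice in PBS and diluted to OD600 0.1 (~2.5 × 10^7 cfu/ml). Media were pre-warmed (37 °C) BHI or TSB without glucose plus 1% sodium pyruvate (TSB-G+P), ±1.6 µM inhibitor. Cultures grew at 37 °C, 250 rpm. Viable counts were taken by dilution plating on glucose-free TSA plus 1% pyruvate at 0, 8 and 24 h.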

[2] = system: Staphylococcus aureus; experiment: Antibacterial activity against methicillin-resistant Staphylococcus aureus MW2 by two fold serial dilution method; format: functional
[3] = system: Staphylococcus aureus; experiment: Bacteriostatic activity against Staphylococcus aureus harboring LAC Dpyk::ErmR mutant in Brain-Heart infusion broth medium at 1.6 uM after 8 to 24 hrs; format: functional, organism-based; outline: as §1
[4] = system: Staphylococcus aureus; experiment: Bacteriostatic activity against wild type Staphylococcus aureus at 1.6 uM after 8 to 24 hrs; format: functional, organism-based
Outline: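 Washed overnight cultures were diluted to OD600 = 0.1 (~2.5 × 10^7 cfu/ml) in pre-warmed medium, either BHI or glucose-free TSB with 1% sodium pyruvate, ±1.6 µM compound. Grown at 37 °C with shaking at 250 rpm. Viable counts by dilution plating on glucose-free TSA with 1% pyruvate at 0, 8 and 24 h.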

[5] = Inhibition of methicillin-resistant Staphylococcus aureus pyruvate kinase; details: read-out: IC50
Outline: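 His-tagged MRSA PK. Compounds diluted in 100% DMSO. IC50 calculated from a triplicate 15-point titration.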

[6] = system: Staphylococcus aureus; experiment: Antibacterial activity against Staphylococcus aureus ATCC 29213 by two fold serial dilution method in presence of efflux inhibitor verapamil; format: functional
Outline: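 S. aureus ATCC29213, 96-well twofold broth microdilution in CAMHB with verapamil 200 mg/L (sub-inhibitory) versus plain CAMHB. Incubated 18–24 h at 37 °C, OD600 read, compound-plus-medium background subtracted. MIC is the lowest concentration giving complete growth inhibition relative to compound-free wells.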

[7] = system: Staphylococcus aureus; experiment: Bactericidal activity against Staphylococcus aureus harboring LAC Dpyk::ErmR mutant at 1.6 uM after 8 to 24 hrs; format: functional, organism-based; outline: as §1
[8] = system: Staphylococcus aureus; experiment: Antibacterial activity against Staphylococcus aureus MRSA252; format: functional
[9] = system: Staphylococcus aureus; experiment: Antibacterial activity against Staphylococcus aureus […]; format: functional

For `Clc1ccc2[nH]c(-c3cc4ccc(Br)cc4[nH]3)cc2c1`, the Activity [1] was “inactive”, the MIC [2] was 0.5 µg/mL (≈ 1.45 µM) and the Activity [3] was “Active”. The Activity [4] was “Active”, the IC50 [5] was 2 nM and the MIC [6] was 0.5 µg/mL. The Activity [7] was “inactive”.
`O=C1NC[C@@H](c2c[nH]c3cc(Br)ccc23)N[C@H]1c1c[nH]c2cc(Br)ccc12` (relative stereo) [CIS-3,4-DIHYDROHAMACANTHIN B] gave an IC50 [5] of 16 nM, an MIC [8] of 12.5 µg/mL (≈ 25.6 µM) and an MIC [9] of 12.5 µg/mL (≈ 25.6 µM).
